Measured values from different studies.
Protocols differ between the studies behind these lines.
Organism: Severe acute respiratory syndrome coronavirus 2
Action: inhibitor

`CCOc1nc2cccc(C(=O)O)c2n1Cc1ccc(-c2ccccc2-c2nnn[nH]2)cc1` has an IC50 of 714 nM (viral replication; Caco-2; replicon).
`CC(C)C(=O)OC[C@@]1(F)O[C@@H](n2cnc(-c3c[nH]c(=O)[nH]c3=O)c2)[C@H](OC(=O)C(C)C)[C@@H]1OC(=O)C(C)C` has an IC50 of 49800 nM (viral replication; A549-ACE2; 24 h).
`CCC(CC)COC(=O)[C@H](C)N[P@](=O)(OC[C@H]1O[C@@](C#N)(c2ccc3c(N)ncnn23)[C@H](O)[C@@H]1O)Oc1ccccc1` gave an IC50 of 100 nM (viral replication; A549-hACE2-TMPRSS2; 24 h).
For `COc1nc(N)ncc1-c1cn([C@@H]2O[C@](F)(CO)[C@@H](O)[C@H]2O)cn1`, the IC50 was greater than 100000 nM (viral replication; A549-ACE2; 24 h).
The IC50 of `Cc1ccccc1-n1nnnc1Sc1ccc(C(=O)c2ccccc2)cc1[N+](=O)[O-]` is reported as 25300 nM (viral replication; A549-hACE2-TMPRSS2; 24 h).
For `Cc1cn2nc([C@@H]3CCCCN3C(=O)c3cc(Cl)ccc3NS(C)(=O)=O)cc2nc1N1CC[C@H](N)C1`, the IC50 was 320 nM (viral entry; HeLa-ACE2; pseudovirus).
With `O=c1[nH]c2ccccc2n1C1CCN(CCCC(c2ccc(F)cc2)c2ccc(F)cc2)CC1` the IC50 was 4910 nM (viral replication; Calu-3; replicon).
`COc1ncc(-c2cn([C@@H]3O[C@](F)(COC(=O)C(C)C)[C@@H](OC(=O)C(C)C)[C@H]3OC(=O)C(C)C)cn2)c(N)n1` has an IC50 of 41900 nM (viral replication; A549-ACE2; 24 h).
For `Cc1ccc(NC(=O)C2(c3ccc4c(c3)OC(F)(F)O4)CC2)nc1-c1cccc(C(=O)O)c1`, the IC50 was 964 nM (viral replication; Caco-2; replicon).
With `O=C(Nc1ccc([N+](=O)[O-])cc1Cl)c1cc(Cl)ccc1O` the IC50 was 1350 nM (viral entry; HeLa-ACE2; pseudovirus).
